The results in this text go back to ChEMBL document CHEMBL1135917, “Human somatostatin receptor specificity of backbone-cyclic analogues containing novel sulfur building units” (J Med Chem, 2002).

Data set [1] addresses Somatostatin receptor type 5 (Homo sapiens, UniProt P35346). The data set is described as follows: Binding affinity of human Somatostatin receptor type 5 (hsst5) by the displacement of [125I]- Tyr11 somatostatin-14 in CHO-K1 cells. In kind it is cell-based. In short, it runs like this:
(§1)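 Membranes from CHO-K1 cells stably expressing each cloned human receptor, prepared in 50 mM Tris-HCl pH 7.8 with EGTA, MgCl2 and protease inhibitors. Membranes (0.2 or 0.4 mg/mL protein, receptor-dependent) incubated with 125I-Tyr11 somatostatin-14 for 45 min at room temperature. Nonspecific binding taken with […] somatostatin. Bound ligand separated by GF/C filtration and counted. Triplicate wells, at least two experiments. IC50 taken from inhibition curves, mean ± SEM.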
In general terms: Loss of bound radioactivity is the signal in a displacement assay; it reports binding, not function.

Data set [2] deals with Somatostatin receptor type 2 (Homo sapiens, UniProt P30874). Kind of data set: Binding affinity of human Somatostatin receptor type 2 (hsst2) by the displacement of [125I]- Tyr11 somatostatin-14 in CHO-K1 cells. In kind it is cell-based. The gist of the method: as §1
The target in data set [3] is Somatostatin receptor type 4 (Homo sapiens, UniProt P31391). Kind of data set: Binding affinity of human Somatostatin receptor type 4 (hsst4) by the displacement of [125I]- Tyr11 somatostatin-14 in CHO-K1 cells. In kind it is cell-based. The gist of the method: as §1
The target in data set [4] is Somatostatin receptor type 3 (Homo sapiens, UniProt P32745). Kind of data set: Binding affinity of human Somatostatin receptor type 3 (hsst3) by the displacement of [125I]- Tyr11 somatostatin-14 in CHO-K1 cells. The format is cell-based. In short, it runs like this: as §1
Data set [5] has as its target Somatostatin receptor type 1 (Homo sapiens, UniProt P30872). The data set is described as follows: Binding affinity of human Somatostatin receptor type 1 (hsst1) by the displacement of [125I]- Tyr11 somatostatin-14 in CHO-K1 cells. The format is cell-based. The gist of the method:
as §1

Data set [6] in a line: Half life in renal homogenate. In kind it is ADME, tissue-based. In short, it runs like this:
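Peptides at 0.4 mg/mL final were incubated in rat renal homogenate at 37 °C for up to 4 h. Samples were taken at several time points. The fraction of intact peptide was measured by HPLC from the loss of major-peak area.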

pIC50: −log10 of the molar value. *1 amine or outer side, *2 acyl side, *3 side chain or, on linkers, in order; H or OH if unused. Where a SMILES comes first, the peptide text is derived from it. Bridges are numbered along the chain shown (N, C = ends). [ ]: non-standard residue; d: D form. N(2-mercaptoethyl)Gly = O=C(CN(CCS[*:3])[*:1])[*:2] Some results are limits rather than exact numbers.

Somatostatin receptor type 4, sequence (P31391 whole entry): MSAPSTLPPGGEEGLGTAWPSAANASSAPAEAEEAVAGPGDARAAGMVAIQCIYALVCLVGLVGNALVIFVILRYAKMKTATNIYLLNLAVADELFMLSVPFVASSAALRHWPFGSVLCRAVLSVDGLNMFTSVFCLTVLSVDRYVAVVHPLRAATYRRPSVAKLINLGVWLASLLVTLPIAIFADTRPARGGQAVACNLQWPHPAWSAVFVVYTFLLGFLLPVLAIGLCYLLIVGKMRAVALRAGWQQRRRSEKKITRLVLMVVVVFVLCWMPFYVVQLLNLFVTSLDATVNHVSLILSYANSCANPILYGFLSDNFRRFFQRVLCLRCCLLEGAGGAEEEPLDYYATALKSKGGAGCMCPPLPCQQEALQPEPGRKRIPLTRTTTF
Somatostatin receptor type 3, sequence (P32745 whole entry): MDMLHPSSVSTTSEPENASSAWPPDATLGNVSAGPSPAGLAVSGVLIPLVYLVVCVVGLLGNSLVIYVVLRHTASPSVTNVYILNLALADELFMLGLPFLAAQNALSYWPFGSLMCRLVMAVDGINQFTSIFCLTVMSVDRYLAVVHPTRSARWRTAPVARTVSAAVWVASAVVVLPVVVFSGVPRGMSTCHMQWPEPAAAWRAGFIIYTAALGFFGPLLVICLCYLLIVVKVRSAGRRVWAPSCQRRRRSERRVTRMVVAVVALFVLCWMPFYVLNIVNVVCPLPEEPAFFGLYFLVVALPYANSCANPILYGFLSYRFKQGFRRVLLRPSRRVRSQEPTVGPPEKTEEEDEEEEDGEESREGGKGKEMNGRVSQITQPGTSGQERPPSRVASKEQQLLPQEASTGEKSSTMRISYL
Somatostatin receptor type 5, sequence (P35346 whole entry): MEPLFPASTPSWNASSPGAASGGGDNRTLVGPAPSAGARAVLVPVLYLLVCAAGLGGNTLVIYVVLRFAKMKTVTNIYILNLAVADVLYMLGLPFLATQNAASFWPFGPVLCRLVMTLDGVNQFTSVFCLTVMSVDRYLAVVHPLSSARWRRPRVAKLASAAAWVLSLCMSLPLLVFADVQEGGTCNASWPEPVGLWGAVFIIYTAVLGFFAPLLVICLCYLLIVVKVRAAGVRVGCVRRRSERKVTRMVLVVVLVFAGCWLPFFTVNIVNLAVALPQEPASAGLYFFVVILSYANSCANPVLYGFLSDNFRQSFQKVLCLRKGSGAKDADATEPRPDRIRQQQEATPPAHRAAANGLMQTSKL
Somatostatin receptor type 2, sequence (P30874 whole entry): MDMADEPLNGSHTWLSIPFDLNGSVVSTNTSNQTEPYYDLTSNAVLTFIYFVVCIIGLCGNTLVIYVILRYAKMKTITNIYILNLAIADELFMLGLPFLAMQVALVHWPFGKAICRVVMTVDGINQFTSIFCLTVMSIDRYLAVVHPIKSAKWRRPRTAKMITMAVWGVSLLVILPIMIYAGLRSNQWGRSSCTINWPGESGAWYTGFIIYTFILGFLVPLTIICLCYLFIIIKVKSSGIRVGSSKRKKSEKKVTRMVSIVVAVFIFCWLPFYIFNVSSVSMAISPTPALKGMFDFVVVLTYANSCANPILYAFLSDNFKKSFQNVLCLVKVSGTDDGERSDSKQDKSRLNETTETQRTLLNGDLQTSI
Somatostatin receptor type 1, sequence (P30872 whole entry): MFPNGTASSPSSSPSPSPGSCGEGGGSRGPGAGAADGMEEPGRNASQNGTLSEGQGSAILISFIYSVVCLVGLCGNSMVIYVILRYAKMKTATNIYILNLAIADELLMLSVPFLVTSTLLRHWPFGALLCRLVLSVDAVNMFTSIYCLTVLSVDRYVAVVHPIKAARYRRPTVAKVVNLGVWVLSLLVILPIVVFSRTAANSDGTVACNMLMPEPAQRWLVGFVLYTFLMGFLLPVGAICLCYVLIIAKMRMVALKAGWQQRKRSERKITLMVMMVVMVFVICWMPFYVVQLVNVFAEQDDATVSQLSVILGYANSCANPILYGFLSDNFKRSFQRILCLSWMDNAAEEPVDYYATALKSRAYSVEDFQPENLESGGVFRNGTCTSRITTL

Take `C[C@@H](O)[C@@H]1NC(=O)[C@H](CCCCN)NC(=O)[C@@H](Cc2c[nH]c3ccccc23)NC(=O)[C@H](Cc2c[nH]c3ccccc23)NC(=O)[C@H](Cc2ccccc2)NC(=O)CCCNC(=O)CCCN(CC(N)=O)C(=O)[C@H](Cc2ccccc2)NC1=O`: the pIC50 in data set [1] was 9.00; in data set [2], 8.52; in data set [3] it was 8.15; in data set [4], below 7.00; in data set [5] it was below 6.00.
In data set [6], `C[C@@H](O)[C@@H]1NC(=O)[C@H](CCCCN)NC(=O)[C@@H](Cc2c[nH]c3ccccc23)NC(=O)[C@H](Cc2c[nH]c3ccccc23)NC(=O)[C@H](Cc2ccccc2)NC(=O)[C@@H](N)CSSCCN(CC(N)=O)C(=O)[C@H](Cc2ccccc2)NC1=O` (H-CFW[dW]KTF[N(2-mercaptoethyl)Gly]-NH2; disulfide 1-8) showed a half-life of 3 h. Besides, the pIC50 in data set [1] is 8.92; in data set [2] it was 8.28; in data set [3], 7.39; in data set [4] it was 7.39; in data set [5], below 6.00.
On to `C[C@@H](O)[C@@H]1NC(=O)[C@@H](CCCCN)NC(=O)[C@@H](Cc2c[nH]c3ccccc23)NC(=O)[C@@H](Cc2c[nH]c3ccccc23)NC(=O)[C@H](Cc2ccccc2)NC(=O)CN(C(=O)[C@@H](N)Cc2ccccc2)CCSSCCN(CC(N)=O)C(=O)[C@@H](Cc2ccccc2)NC1=O`, for which the negative-log IC50 (pIC50) in data set [1] (cho-k1) was 7.74; in data set [2] (cho-k1), 8.60; in data set [3] (cho-k1), below 7.00; in data set [4] (cho-k1), below 7.00; in data set [5] (cho-k1), below 6.00.
With `C[C@@H](O)[C@@H]1NC(=O)[C@@H](CCCCN)NC(=O)[C@@H](Cc2c[nH]c3ccccc23)NC(=O)[C@@H](Cc2c[nH]c3ccccc23)NC(=O)[C@H](Cc2ccccc2)NC(=O)C(NC(=O)[C@@H](N)Cc2ccccc2)CSSCCN(CC(N)=O)C(=O)[C@@H](Cc2ccccc2)NC1=O` (stereo not given in full), the negative logarithm of the IC50 (pIC50) in data set [1] (cho-k1) is 8.35; in data set [2] (cho-k1), 7.89; in data set [3] (cho-k1), 7.44; in data set [4] (cho-k1), below 7.00; in data set [5] (cho-k1), below 6.00.
For the compound `C[C@@H](O)[C@@H]1NC(=O)[C@H](CCCCN)NC(=O)[C@@H](Cc2c[nH]c3ccccc23)NC(=O)[C@H](Cc2c[nH]c3ccccc23)NC(=O)[C@H](Cc2ccccc2)NC(=O)CNCCSSCCN(CC(N)=O)C(=O)[C@H](Cc2ccccc2)NC1=O`, the pIC50 was 8.11 in data set [1]; 8.39 in data set [2]; 7.31 in data set [3]; below 7.00 in data set [4]; below 6.00 in data set [5].
The matching figures for `C[C@@H](O)[C@@H]1NC(=O)[C@H](CCCCN)NC(=O)[C@@H](Cc2c[nH]c3ccccc23)NC(=O)[C@H](Cc2c[nH]c3ccccc23)NC(=O)[C@H](Cc2ccccc2)NC(=O)CCSSCCN(CC(N)=O)C(=O)[C@H](Cc2ccccc2)NC1=O`: 8.55, 8.89, below 7.00, below 7.00 and below 6.00.
For the compound `C[C@@H](O)[C@@H]1NC(=O)[C@H](CCCCN)NC(=O)[C@@H](Cc2c[nH]c3ccccc23)NC(=O)[C@H](Cc2c[nH]c3ccccc23)NC(=O)[C@H](Cc2ccccc2)NC(=O)CSSCCN(CC(N)=O)C(=O)[C@H](Cc2ccccc2)NC1=O`, the negative logarithm of the IC50 (pIC50) in data set [2] is 7.54; in data set [3], below 7.00; in data set [4], 7.81; in data set [5], below 6.00.

What is called pIC50 is the negative decadic logarithm of the IC50, by convention in mol/L. As a reminder, the half-life is how long it takes for the measured level to halve. Read a high half-life as slow loss.
